Numbering of substitutions follows the chain as printed. Names may count otherwise. “Also recorded” adds a separate entry of the source. No end group written: not given here.
Tests used:
[1] = biological target: HSF2BP bound to BRME1-M (complex formed beforehand) (human) (UniProt O75031); test: ITC
[2] = test system: HR intermediates (X-arc) of pICL in Xenopus egg extract; assay type: biochemical; conditions: HSF2BP 0.45 μM, peptide 1.35 μM
[3] = biological target: T1, HSF2BP (Homo sapiens, UniProt O75031); test: ITC, BRME1 peptides versus full-length HSF2BP; assay type: binding
T1 sequence (O75031 1-334): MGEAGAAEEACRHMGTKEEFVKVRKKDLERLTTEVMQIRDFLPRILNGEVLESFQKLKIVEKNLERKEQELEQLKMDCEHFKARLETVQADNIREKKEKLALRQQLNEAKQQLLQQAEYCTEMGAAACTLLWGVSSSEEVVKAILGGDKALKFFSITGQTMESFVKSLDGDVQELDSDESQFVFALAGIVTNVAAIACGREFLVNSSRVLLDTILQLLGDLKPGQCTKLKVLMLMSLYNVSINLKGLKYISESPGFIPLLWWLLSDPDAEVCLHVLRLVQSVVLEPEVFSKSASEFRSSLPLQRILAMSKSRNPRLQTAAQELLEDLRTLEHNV
Method in brief: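 Full-length HSF2BP was His-tagged and bacterially expressed (IPTG, 20°C overnight), TEV-cleaved and SEC-purified. Synthetic BRME1 peptides: N, residues 578–601; M, 602–641; C, 649–668. In 25 mM tris pH 7.5, 250 mM NaCl, 5 mM β-mercaptoethanol at 293 and 303 K, 8–13 μM HSF2BP in the cell was titrated with 80–130 μM peptide. Injections of 10 μl every 210 s; first 2-μl injection discarded. Run in duplicate, fitted for stoichiometry, constants and thermodynamics.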

[4] = test system: interstrand crosslink repair (pICL) in Xenopus egg extract; test: Cisplatin interstrand crosslink repair in Xenopus egg extract; assay type: biochemical; conditions: HSF2BP 0.45 μM, peptide 1.35 μM
[5] = biological target: T2, HSF2BP helix α1 (Homo sapiens, UniProt O75031); test: ITC, BRME1-M versus HSF2BP helix α1 peptide; assay type: binding
T2 sequence (O75031 19-50 limits assumed): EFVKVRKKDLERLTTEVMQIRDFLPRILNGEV

[6] = biological target: T1, HSF2BP; test: Mass photometry; assay type: physicochemical; conditions: 25-100 nM
[7] = test system: complex formed by HSF2BP and BRCA2-HBD; test: Negative-staining EM of ring-shaped HSF2BP-BRCA2-HBD complex; assay type: binding, human; conditions: 2:1 mix of HSF2BP and BRCA2-HBD
[8] = test system: endogenous Xenopus BRCA2; test: BRCA2 degradation during interstrand crosslink repair in Xenopus egg extract; assay type: biochemical; conditions: HSF2BP 0.45 μM, peptide 1.35 μM; 5 to 120 min
[9] = biological target: T1, HSF2BP; test: Scanning force microscopy; assay type: physicochemical
Method in brief: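 HSF2BP was diluted 10,000-fold to 12 nM in 25 mM tris-HCl pH 7.5, 250 mM NaCl, 5 mM β-mercaptoethanol. It was deposited for 30 s on freshly cleaved mica, rinsed with water, dried under filtered air, and imaged in air by SFM. Particle volume distributions were obtained by kernel density analysis.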

[10] = biological target: T3, HSF2BP + BRCA2-HBD (Homo sapiens, UniProt O75031+P51587); test: ITC, BRME1-M versus HSF2BP bound to BRCA2-HBD; assay type: binding; conditions: 293 K
T3 sequence (O75031 1-334): T1 sequence (O75031 1-334)
T3 sequence (P51587 2291-2342 C2332T partner limits assumed): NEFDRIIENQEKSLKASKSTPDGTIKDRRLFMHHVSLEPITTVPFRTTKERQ

[11] = test system: HeLa cells; assay type: cell-based, human; conditions: HeLa stably producing the protein; MMC, cisplatin, talazoparib
Method in brief: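 HeLa cells in DMEM with 10% fetal calf serum were stably co-transfected (PiggyBac) with GFP-HSF2BP and/or Flag-BRME1 variants, then selected with puromycin (1.5 μg/ml) and G418 (800 μg/ml) for 8 days; mixed populations were used. Seeded 100–1000 cells/well in technical duplicates, drugs added next day: MMC 2 h, cisplatin or talazoparib overnight. Coomassie-stained colonies counted on day 10.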

[12] = biological target: the molecule itself; test: SEC-MALS
[13] = biological target: the molecule itself; test: crystal structure
[14] = biological target: T4, HSF2BP + BRME1-M (Homo sapiens, UniProt O75031+Q0VDD7); test: ITC, BRCA2 fragments versus HSF2BP bound to BRME1-M; assay type: binding; conditions: 293 K
T4 sequence (O75031 1-334): T1 sequence (O75031 1-334)
T4 sequence (Q0VDD7 602-641 partner limits assumed): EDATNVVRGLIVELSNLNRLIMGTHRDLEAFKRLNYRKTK

[15] = SFM on mica, in air, HSF2BP at 12 nM

“BRCA2 fragment 2213–2342 (from UniProt P51587 2213-2342) (domain or fragment)” gave a dH [1] of -10.9 kcal/mol.

“BRME1-C: synthetic peptide, human BRME1 residues 649 to 668 (PYPSKGPGNIPRGDPPWREL)” was tested, and the “effect on HR repair intermediates, in words” value [2] was “no such effect”, the “binding to HSF2BP, in words” value ([3]; 30°C) was “does not bind HSF2BP” and the “effect on interstrand crosslink repair, in words” value [4] was “no such effect”.

With “EDATNVVRGLVIELSNLNRLIMGTHRDLEAFKRLNYRKTK [BRME1-M]” the ΔH ([5]; 293 K) was -1.2 kcal/mol, the “─TΔS” value ([5]; 293 K) was -9.00 kcal/mol and the ΔH ([5]; 303 K) was -7.6 kcal/mol. The “─TΔS” value ([5]; 303 K) was -2.90 kcal/mol, the “effect on / state of HSF2BP oligomers, in words” value [6] was “the HSF2BP tetramer is dissociated into dimers; also recorded: disassembles the 24-nucleotide oligomer complexes, yielding to a mix between octamers, tetramers, and dimers; also recorded: caused disassembly of the ring-shaped complex and enrichment in double-octamers, octamers, and tetramers” and the “effect on ring-shaped complexes, in words” value [7] was “near-complete disappearance of the large ring-shape complexes”. For the same molecule, the “effect on HSF2BP-induced BRCA2 degradation, in words” value [8] was “completely abolished”, the “effect on HR repair intermediates, in words” value [2] was “specifically suppressed the reduction in the formation of HR repair intermediates” and the “effect on HSF2BP-BRCA2-HBD oligomers, in words” value ([9]; SFM, HSF2BP:BRME1-M = 1:1) was “complete disappearance of the 24-nucleotide oligomer population”. The ΔG ([3]; 293 K) was -10.6 kcal/mol, the ΔH ([3]; 293 K) was -5.7 kcal/mol and the “─TΔS” value ([3]; 293 K) was -4.90 kcal/mol. For the same molecule, the ΔG ([3]; 303 K) was -10.7 kcal/mol, the ΔH ([3]; 303 K) was -8.2 kcal/mol and the “─TΔS” value ([3]; 303 K) was -2.50 kcal/mol. For the same molecule, the “effect on interstrand crosslink repair, in words” value [4] was “reverted the inhibitory effect of HSF2BP on the interstrand crosslink repair reaction”, the ΔG ([10]; first of two lines) was -10 kcal/mol and the ΔH ([10]; first of two lines) was -4.4 kcal/mol. For the same molecule, the “─TΔS” value ([10]; first of two lines) was -5.60 kcal/mol, the ΔH ([10]; second of two lines) was -5.8 kcal/mol and the “─TΔS” value ([10]; second of two lines) was -4.40 kcal/mol.

B1: HSF2BP H80A-R84A (natural protein, human, UniProt O75031 1-334, looked up)
chain: T1 sequence (O75031 1-334) with H80A, R84A
B1 was tested, and the “effect on cell resistance to DNA damage, in words” value (from here on “effect on cell resistance”) [11] was “compromised cell survival as HSF2BP wild type” and the “stoichiometry N” value [12] was 8.

B2: C78A-C120S-C128A (protein, UniProt O75031 1-334, looked up, variant C78A C120S C128A)
Heat shock factor 2-binding …: T1 sequence (O75031 1-334) with C78A, C120S, C128A
In the case of B2, the “effect on cell resistance” value [11] is reported as “sensitized HeLa cells less than the wild-type protein”.

B3: BRME1: Flag-BRME1 stably produced in HeLa cells (protein, UniProt Q0VDD7 1-668, looked up)
Break repair meiotic …: MTKRKKLRTSGEGLCPPKPLKNPRLGDFYGDPQSSMLGCLHHPEEPEGKLGPVPSTQQHGEEPGKAVSSSPDEETGSPCRLLRQPEKEPAPLPPSQNSFGRFVPQFAKSRKTVTRKEEMKDEDRGSGAFSLETIAESSAQSPGCQLLVETLGVPLQEATELGDPTQADSARPEQSSQSPVQAVPGSGDSQPDDPPDRGTGLSASQRASQDHLSEQGADDSKPETDRVPGDGGQKEHLPSIDSEGEKPDRGAPQEGGAQRTAGAGLPGGPQEEGDGVPCTPASAPTSGPAPGLGPASWCLEPGSVAQGSPDPQQTPSRMGREGEGTHSSLGCSSLGMVVIADLSTDPTELEERALEVAGPDGQASAISPASPRRKAADGGHRRALPGCTSLTGETTGESGEAGQDGKPPGDVLVGPTASLALAPGSGESMMGAGDSGHASPDTGPCVNQKQEPGPAQEEAELGGQNLERDLEGFRVSPQASVVLEHREIADDPLQEPGAQQGIPDTTSELAGQRDHLPHSADQGTWADSLAVELDFLLDSQIQDALDASDFEAPPEQLFPSGNKPGPCWPGPSSHANGDPVAVAKAQPRTFVGIQASEASRMEDATNVVRGLIVELSNLNRLIMGTHRDLEAFKRLNYRKTKLGGKAPLPYPSKGPGNIPRGDPPWREL
modifications: Flag tag
With B3 the “effect on cell resistance” value [11] was “cancels the disruptive effect of HSF2BP on cancer cell resistance to DNA damage; also recorded: no effect on the cell sensitivity to DNA damage; also recorded: completely abolished the sensitization induced by HSF2BP”.

B4: armadillo domain: HSF2BP armadillo domain alone (E122-V334) (protein)
chain: EMGAAACTLLWGVSSSEEVVKAILGGDKALKFFSITGQTMESFVKSLDGDVQELDSDESQFVFALAGIVTNVAAIACGREFLVNSSRVLLDTILQLLGDLKPGQCTKLKVLMLMSLYNVSINLKGLKYISESPGFIPLLWWLLSDPDAEVCLHVLRLVQSVVLEPEVFSKSASEFRSSLPLQRILAMSKSRNPRLQTAAQELLEDLRTLEHNV
With B4 the “particle volume, larger peak” value [9, 15] was roughly 90 nm^3 and the “particle volume, smaller peak” value [9, 15] was roughly 35 nm^3.

In the case of EFVKVRKKDLERLTTEVMQIRDFLPRILNGEV (peptide, UniProt O75031 19-50, looked up) [HSF2BP helix α1 peptide (residues 19 to 50)], the “stoichiometry N” value [13] is reported as 4.

B5: BRCA2_2213–2342: BRCA2 fragment 2213–2342 (protein, UniProt P51587 2213-2342, looked up, fragment)
chain: STYSKDSENYFETEAVEIAKAFMEDDELTDSKLPSHATHSLFTCPENEEMVLSNSRIGKRRGEPLILVGEPSIKRNLLNEFDRIIENQEKSLKASKSTPDGTIKDRRLFMHHVSLEPITCVPFRTTKERQ
B5 was tested, and the ΔH [14] was -10.9 kcal/mol, the “─TΔS” value [14] was -1.70 kcal/mol and the Kd ([14]; pH 7.5, 10 μM complex in cell, 55 to 60 μM BRCA2 fragment in syringe) was 7.8 nM.

Source: PMC10610910 (Science Advances, 2023)
